Bioassay records as filed in PubChem.
Most compounds without a hit are left out; they make up all but 2.6% or so of the library.
GSTO1 inh – blocks human GSTO1 in RBBP9 counter-screen | P78417 | recombinant GSTO1, activity-based probe fluorescence polarization | 1.1% of 300,000 active | inhibition, % at 5.96 µM | AID 1974;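 active means inhibition above the campaign mean inhibition plus 3 SD, cut at about 35% in these data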
Target sequence (P78417 whole entry, looked up): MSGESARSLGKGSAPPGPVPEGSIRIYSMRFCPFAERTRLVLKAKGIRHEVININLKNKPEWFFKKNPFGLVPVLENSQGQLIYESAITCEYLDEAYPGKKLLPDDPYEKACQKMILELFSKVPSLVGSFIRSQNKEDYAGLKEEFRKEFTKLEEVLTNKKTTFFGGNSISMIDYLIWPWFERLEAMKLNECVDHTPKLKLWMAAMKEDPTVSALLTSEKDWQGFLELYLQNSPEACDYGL
PRMT1 FP inh – blocks human protein arginine methyltransferase 1. Q99873. recombinant PRMT1, activity-based probe fluorescence polarization. inhibition, % at 2.79 µM. 1.3% of 370,000 active. AID 652257;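 active means inhibition above about 21% made by adding two undisclosed values, limit read from the data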
Target sequence (Q99873 whole entry, looked up): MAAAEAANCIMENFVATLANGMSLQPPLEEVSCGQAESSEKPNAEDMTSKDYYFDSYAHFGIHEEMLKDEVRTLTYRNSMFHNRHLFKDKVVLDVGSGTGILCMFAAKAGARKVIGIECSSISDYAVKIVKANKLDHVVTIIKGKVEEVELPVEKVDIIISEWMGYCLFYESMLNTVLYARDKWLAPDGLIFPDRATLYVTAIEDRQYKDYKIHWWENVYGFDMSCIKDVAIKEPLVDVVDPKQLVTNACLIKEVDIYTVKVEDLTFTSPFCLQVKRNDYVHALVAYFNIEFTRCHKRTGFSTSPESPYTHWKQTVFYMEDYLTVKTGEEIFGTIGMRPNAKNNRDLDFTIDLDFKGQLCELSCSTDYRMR
TDP2 absorb – TDP2 (human) inhibition, absorbance primary screen; 0.34% of 370,000 active; inhibition, % at 12.8 µM; recombinant TDP2, T5PNP hydrolysis, p-nitrophenol absorbance 415 nm; AID 720702;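 active means inhibition above the mean of all tested compounds plus 3 SD, set per campaign, cut at about 25% in these data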
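Assay system: Recombinant human TDP2 | Quantity: 120 nM TDP2 per well | Incubation: 2 h at 37 °C | Signal: Epi absorbance | Evaluation: Percent inhibition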
Apaf-1 inh – inhibitors of human Apaf-1 apoptosome; O14727; reconstituted apoptosome caspase-3 activity, DEVD-Rh110 fluorescence; inhibition, % at 20 µM; 0.71% of 330,000 active; AID 489030; active means inhibition of at least 40% at 20 µM
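System – cell-free apoptosome with Apaf-1, procaspase-3 and caspase-9 · Buffer or medium – pH 7.5 Hepes buffer with CHAPS, BSA, DTT · Also added – cytochrome c with DEVD-Rh110 · Times – 30 min compound preincubation, 50 min activation, room temperature · Technique – Rh110 fluorescence intensity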
PAD4 FP inh – PAD4 (human) enzyme inhibition; Q9UM07; recombinant PAD4, RCA probe fluorescence polarization; inhibition, % at 6.36 µM; 0.41% of 330,000 active;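 active means percent inhibition above a cutoff equal to the mean of all tested compounds plus 3 SD, cut at about 15% in these data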
GSTO1 confirm – confirmation of human GSTO1 inhibitors; shares compounds with GSTO1 inh; recombinant GSTO1, probe fluorescence polarization; inhibition, % at 5.96 µM; 54% of 2,400 active; AID 2176;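 active means inhibition above the primary screen's cutoff, its mean inhibition plus 3 SD, cut at about 35% in these data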;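 further: loss of polarization as inhibitors block binding of rhodamine sulfonate ester activity probe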
GSTO1 ABPP inh – inhibitors of recombinant human GSTO1; 30% of 130 active; inhibition, % at 1 µM; gel ABPP SE-Rh probe fluorescence; shares compounds with GSTO1 inh;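 active means inhibition of the enzyme GSTO1 above about 75%, limit read from the data; inactive means inhibition below that limit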
PAD4 FP conf – PAD4 (human) inhibition, confirmed | 28% of 1,200 active | shares compounds with PAD4 FP inh | inhibition, % at 6.36 µM | recombinant PAD4, RCA probe fluorescence polarization;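 active means mean inhibition across replicates above the hit cutoff set by the earlier primary screen, cut at about 15% in these data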;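 further: inhibitors block active-site labeling by the probe so polarization falls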
Hits are given with their value.

What do the screens show for `Cc1ccc(S(=O)(=O)N2C[C@@H]3[C@H]4CC[C@H](C4)[C@@H]3[C@@H](C)[C@@H]2c2cn(Cc3ccccc3)c3ccc(F)cc23)cc1`?
PRMT1 FP inh: inactive; TDP2 absorb: inactive; Apaf-1 inh: inactive; PAD4 FP inh: inactive

Results for COc1cc(/C=C2\C(=O)N(c3ccc(S(N)(=O)=O)cc3)N=C2C)ccc1OC(=O)c1ccco1 ?
GSTO1 inh: 53; PRMT1 FP inh: inactive; TDP2 absorb: inactive; Apaf-1 inh: 91; PAD4 FP inh: inactive; GSTO1 confirm: inactive

What do the screens show for `O=C(Nc1cccc(C(F)(F)F)c1)OC1CCC12CCC(c1ccccc1)CC2` (stereo unspecified)?
PRMT1 FP inh: inactive; TDP2 absorb: inactive

How did CC(C)NC(=O)C1Cc2c(-c3ccccc3Oc3ccccc3)ccnc2O1 (stereo unspecified) do in these assays?
PRMT1 FP inh: inactive; TDP2 absorb: inactive

How did O=C1CC(N(O)c2ccccc2)C(=O)N1c1ccc(Cl)c(Cl)c1 (stereo unspecified) do in these assays?
GSTO1 inh: 63; PRMT1 FP inh: inactive; TDP2 absorb: inactive; Apaf-1 inh: inactive; PAD4 FP inh: 17; GSTO1 confirm: inactive

Results for CC(C)CN1CCC(Oc2cccc(C(=O)NCCc3ccccc3)c2)CC1 ?
GSTO1 inh: inactive; PRMT1 FP inh: inactive; TDP2 absorb: inactive; Apaf-1 inh: inactive; PAD4 FP inh: inactive

What do the screens show for `CCN1c2ccccc2N(C)C1(C)c1ccccc1` (stereo unspecified)?
GSTO1 inh: 55; PAD4 FP inh: 20; GSTO1 confirm: 37; PAD4 FP conf: inactive

What do the screens show for `CC1CC(=O)c2c(cc3c(-c4c(O)cc(O)c5c(O)c6c(cc45)OC(C)CC6=O)c(O)cc(O)c3c2O)O1` (stereo unspecified)?
GSTO1 inh: 62.0; Apaf-1 inh: 62.5; PAD4 FP inh: inactive; GSTO1 confirm: 73.1

Results for CCN(CC)C(=O)C1c2ccccc2Oc2ccccc21 ?
GSTO1 inh: 44; PRMT1 FP inh: inactive; TDP2 absorb: inactive; Apaf-1 inh: inactive; PAD4 FP inh: 80; GSTO1 confirm: inactive; PAD4 FP conf: inactive

Results for COCc1ccc(CN2CCC(C(=O)Nc3cccc(-c4cscn4)c3)CC2)o1 ?
GSTO1 inh: inactive; PRMT1 FP inh: inactive; TDP2 absorb: inactive; Apaf-1 inh: inactive; PAD4 FP inh: inactive

How did CN1C(=O)c2cccc(NCCCN3C(=O)c4ccccc4C3=O)c2C1=O do in these assays?
GSTO1 inh: inactive; PRMT1 FP inh: inactive; TDP2 absorb: inactive; Apaf-1 inh: inactive; PAD4 FP inh: inactive

Results for Nc1nc(-c2cccs2)cs1 ?
GSTO1 inh: 67; Apaf-1 inh: inactive; PAD4 FP inh: 19; GSTO1 confirm: inactive; PAD4 FP conf: inactive

Results for CCCCCn1c(=O)c2ccccc2n2c(CCl)nnc12 ?
GSTO1 inh: 83.9; PRMT1 FP inh: inactive; TDP2 absorb: inactive; Apaf-1 inh: inactive; PAD4 FP inh: inactive; GSTO1 confirm: 95.0; GSTO1 ABPP inh: inactive

How did C=CCn1c(SCC(=O)c2ccc(O)c(O)c2)nnc1-c1ccccc1OC do in these assays?
GSTO1 inh: 41; PRMT1 FP inh: inactive; TDP2 absorb: inactive; Apaf-1 inh: inactive; PAD4 FP inh: inactive; GSTO1 confirm: inactive

Results for CCOc1ccc(C2Nc3cccc4cccc(c34)N2)cc1OC ?
GSTO1 inh: 45; PRMT1 FP inh: inactive; TDP2 absorb: inactive; Apaf-1 inh: inactive; PAD4 FP inh: inactive; GSTO1 confirm: inactive

Results for CN1OC[C@@H]2CN(C(=O)Nc3ccccc3)[C@H](c3ccc(N4CCCCC4)cc3)C[C@@H]21 ?
PRMT1 FP inh: inactive; TDP2 absorb: inactive

Results for Cn1c(C(=O)O)c(CC(=O)N2CCC(Cc3ccccc3)CC2)c2ccccc21 ?
GSTO1 inh: 42; PRMT1 FP inh: inactive; TDP2 absorb: inactive; Apaf-1 inh: inactive; PAD4 FP inh: inactive; GSTO1 confirm: inactive

How did COc1cccc(NC(=O)CSc2nnc(-c3ccco3)c(-c3ccco3)n2)c1 do in these assays?
GSTO1 inh: 50; PRMT1 FP inh: 47; TDP2 absorb: inactive; Apaf-1 inh: inactive; PAD4 FP inh: inactive; GSTO1 confirm: inactive

What do the screens show for `CC(=O)n1cc(N(C(=O)CCl)c2ccc(Cl)cc2)c2ccccc21`?
GSTO1 inh: 82; Apaf-1 inh: inactive; PAD4 FP inh: 20; GSTO1 confirm: 84; GSTO1 ABPP inh: 82; PAD4 FP conf: 51

How did CCCCNc1c2c3c(cccc3n(C)c1=O)C(=O)c1ccccc1-2 do in these assays?
GSTO1 inh: 44; Apaf-1 inh: inactive; PAD4 FP inh: 90; GSTO1 confirm: inactive; PAD4 FP conf: 81

Results for CCOC(=O)C1CCCN(C(=O)C2c3ccccc3Oc3ccccc32)C1 (stereo unspecified) ?
GSTO1 inh: 46; PRMT1 FP inh: inactive; TDP2 absorb: inactive; Apaf-1 inh: inactive; PAD4 FP inh: 94; GSTO1 confirm: inactive; PAD4 FP conf: inactive

What do the screens show for `CCCc1c(-c2ccc(F)cc2F)ncn1Cc1cccc(-c2ccccc2)c1`?
PRMT1 FP inh: inactive; TDP2 absorb: inactive

How did CN=c1scc(C)n1/N=C/c1ccc(O)c(O)c1O do in these assays?
GSTO1 inh: 73.8; PRMT1 FP inh: 26.1; TDP2 absorb: inactive; Apaf-1 inh: inactive; PAD4 FP inh: inactive; GSTO1 confirm: inactive

Results for O=C(Nc1ccccc1C(F)(F)F)OCCCN1CCC2(CCC(c3ccccc3)CC2)C1=O (stereo unspecified) ?
PRMT1 FP inh: inactive; TDP2 absorb: inactive

Results for CN1CCN(Cc2nc3ccccc3c(=O)n2CC#N)CC1 ?
GSTO1 inh: inactive; PRMT1 FP inh: inactive; TDP2 absorb: inactive; Apaf-1 inh: inactive; PAD4 FP inh: inactive

How did CC(=O)N1C[C@@H](c2c[nH]c3ccccc23)C=C[C@H]1C(=O)NS(=O)(=O)c1ccc(C)cc1 do in these assays?
PRMT1 FP inh: inactive; TDP2 absorb: inactive

How did COc1ccc(Cn2ccc3ccc(-c4ccc5ccn(C(=O)C6CCC6)c5c4)cc32)cc1 do in these assays?
PRMT1 FP inh: inactive; TDP2 absorb: inactive

What do the screens show for `CN(C)c1ccc(N/C=C/C(=O)c2ccco2)cc1`?
GSTO1 inh: 61; PRMT1 FP inh: 21; TDP2 absorb: inactive; Apaf-1 inh: inactive; PAD4 FP inh: 23; GSTO1 confirm: inactive; PAD4 FP conf: inactive

What do the screens show for `Cc1cccc(N/N=C/c2ccc(O)c(O)c2O)c1`?
GSTO1 inh: 56; PRMT1 FP inh: 33; TDP2 absorb: inactive; Apaf-1 inh: inactive; PAD4 FP inh: inactive; GSTO1 confirm: inactive

Results for O=c1c2ccccc2nc(-c2ccco2)n1/N=C/c1ccccc1O ?
GSTO1 inh: inactive; PRMT1 FP inh: inactive; TDP2 absorb: inactive; Apaf-1 inh: inactive; PAD4 FP inh: inactive

Results for O=C(NCCCn1ccnc1)c1noc2c1CCCC2 ?
GSTO1 inh: inactive; PRMT1 FP inh: inactive; TDP2 absorb: inactive; Apaf-1 inh: inactive; PAD4 FP inh: inactive
